Measured values reported in article PMC11359625 (ACS Omega, 2024).
In brackets after ≈: the same amount, converted by molar mass. Like-named read-outs stand apart in the source and are kept apart here.

How the values were obtained:
[1] = test system: PTP1B; conditions: cited from earlier work
[2] = test system: polyol pathway; conditions: cited from earlier work
[3] = test system: AR; conditions: cited from earlier work
[4] = test system: human lens AR; conditions: at a dose of 5 μM; cited from earlier work
[5] = test system: human recombinant AR; conditions: cited from earlier work
[6] = test system: AR; conditions: read-out: IC50 AR inhibition; in vitro; cited from earlier work
[7] = test system: PTP1B mRNA in IR-HepG2 cells; experiment: PTP1B mRNA expression by real-time qPCR; format: cell-based
[8] = test system: HepG2 cells; conditions: up to 40 μM; ref Xue et al.; cited from earlier work
[9] = target: T1, PTP1B (Homo sapiens, UniProt P18031); experiment: PTP1B inhibitory activity with pNPP substrate; format: biochemical
T1 sequence (P18031 1-435): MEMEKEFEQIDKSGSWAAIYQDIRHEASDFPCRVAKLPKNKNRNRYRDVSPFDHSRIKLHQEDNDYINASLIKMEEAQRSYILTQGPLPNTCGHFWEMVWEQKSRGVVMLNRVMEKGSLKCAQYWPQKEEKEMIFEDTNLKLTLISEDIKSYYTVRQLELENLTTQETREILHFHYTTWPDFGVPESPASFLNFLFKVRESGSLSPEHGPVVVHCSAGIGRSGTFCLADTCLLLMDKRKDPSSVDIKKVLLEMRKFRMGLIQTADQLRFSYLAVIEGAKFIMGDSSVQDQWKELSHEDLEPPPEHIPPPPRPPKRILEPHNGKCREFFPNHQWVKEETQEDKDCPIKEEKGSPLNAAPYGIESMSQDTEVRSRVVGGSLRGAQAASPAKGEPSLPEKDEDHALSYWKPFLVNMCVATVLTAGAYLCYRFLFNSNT

[10] = target: T1, PTP1B; experiment: Kinetic study, Lineweaver–Burk plot, PTP1B; format: biochemical; conditions: alkannin 0-20 μM
Method in brief: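 Recombinant human PTP1B (0.5 units in PTP1B reaction buffer) preincubated with the test compound at several concentrations for 10 min at 37 °C. pNPP substrate then added and incubated 15 min at 37 °C; reaction stopped with 10 M NaOH and read at 405 nm. Inhibition type taken from a Lineweaver–Burk plot; mean ± SEM, triplicate experiments.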

[11] = target: Recombinant human aldose reductase (Homo sapiens, UniProt P15121); experiment: AR activity assay; format: biochemical
[12] = target: AR (Homo sapiens, UniProt P15121); experiment: Kinetic study, Lineweaver–Burk plot, AR; format: biochemical; conditions: alkannin 0-20 μM
Method in brief: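 Recombinant human aldose reductase in 0.05 M sodium phosphate, pH 6.2, with 0.3 mM NADPH and DL-glyceraldehyde substrate, at several test-compound concentrations. Activity followed as the fall in NADPH absorbance at 340 nm over 4 min. Inhibition type assigned from a Lineweaver–Burk double-reciprocal plot; mean ± SEM of triplicate experiments.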

[13] = test system: C57BL/KsJ-db/db mice; conditions: 20 and 40 mg/kg body weight; cited from earlier work
[14] = test system: HepG2 cells; experiment: MTT cytotoxicity assay; format: cell-based; conditions: up to 50 μM, 24 h
Method in brief: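 Normal HepG2 cells seeded at 5 × 10³ cells/well and grown 24 h. Test compound in DMSO added at […] for 24 h. MTT then added, and absorbance used to calculate percent cell viability.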

[15] = test system: IR-HepG2 cells; experiment: 2-NBDG glucose uptake in insulin-resistant HepG2 cells; format: cell-based; conditions: 24 h treatment, concentration-dependent
Method in brief: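 Insulin resistance induced in confluent HepG2 (5 × 10³ cells/well; MEM, 10% FBS, 37 °C, 5% CO2) with 1 μM insulin for 24 h. Test compound added at several concentrations below 50 μM for 24 h, then 1 μM insulin for 30 min and 50 μM 2-NBDG for 30 min. Cells washed with ice-cold PBS; fluorescence read at ex 485/em 528 nm. Uptake expressed relative to untreated normal HepG2 (100%); mean ± SEM, triplicate.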

[16] = test system: AR; conditions: cited from earlier work; remark: listed apart in the source
[17] = test system: PTP1B; conditions: cited from earlier work; remark: listed apart in the source

CC1=C[C@H]2c3c(O)cc(-c4cc5ccc(O)cc5o4)cc3O[C@@]3(c4ccc(O)cc4O)Oc4cc(O)ccc4[C@H](C1)[C@@H]23 [mulberrofuran G]
type of PTP1B enzyme inhibition [1]: mixed-type

O=c1c(O)c(-c2ccc(O)c(O)c2)oc2cc(O)cc(O)c12 [Quercetin]
reduction in the accumulation of xylitol [2]: 80% | AR inhibition ([3]; at a dose of 10 μM): 95% | manner of AR inhibition [3]: noncompetitive | inhibition of human lens AR [4]: 50%

COc1cc(/C=C/C(=O)CC(=O)/C=C/c2ccc(O)c(OC)c2)ccc1O [curcumin]
manner of inhibition of human recombinant AR [5]: noncompetitive | IC50 [6]: 6.8 µM

CC(C)=CCc1c(-c2ccc(O)cc2O)oc2c([C@H]3C=C(C)C[C@@H](c4ccc(O)cc4O)[C@@H]3C(=O)c3ccc(O)cc3O)c(O)cc(O)c2c1=O [kuwanon G]
type of PTP1B enzyme inhibition [1]: mixed-type

CC(C)=CC[C@H](O)C1=CC(=O)c2c(O)ccc(O)c2C1=O [Alkannin]
PTP1B mRNA expression [7]: significantly reduced | effect in HepG2 cells pretreated with palmitic acid [8]: protective role | IC50 [9]: 19.5 µM | type of inhibition of PTP1B [10]: mixed-inhibition | IC50 [11]: 22.8 µM | type of inhibition of AR [12]: mixed-inhibition | effect on liver injury and inflammation in diabetic mice [13]: protective role | cytotoxicity on normal HepG2 cells (MTT) [14]: insignificant cytotoxicity | insulin-stimulated 2-NBDG uptake [15]: significantly enhanced

O=C1C=C(O)C(=O)C=C1O [2,5-dihydroxy-p-benzoquinone]
manner of AR inhibition [16]: noncompetitive

O=C(O)[C@H]1O[C@@H](Oc2c(-c3ccc(O)c(O)c3)oc3cc(O)cc(O)c3c2=O)[C@H](O)[C@@H](O)[C@@H]1O [quercetin-3-O-β-D-glucuronide]
IC50 PTP1B inhibitory activity [17]: 7.39 ± 1.15 µg/mL (≈ 15.4 µM)

Cc1cc2c3c(c1)-c1c(O)cc(-c4cc5ccc(O)cc5o4)cc1OC3(c1ccc(O)cc1O)Oc1cc(O)ccc1-2 (stereo not drawn) [albanol B]
type of PTP1B enzyme inhibition [1]: mixed-type

O=C(O)[C@H]1O[C@@H](Oc2c(-c3cc(O)c(O)c(O)c3)oc3cc(O)cc(O)c3c2=O)[C@H](O)[C@@H](O)[C@@H]1O [myricetin-3-O-β-Dglucuronide]
IC50 PTP1B inhibitory activity [17]: 9.47 ± 3.31 µg/mL (≈ 19.2 µM)
